Data reported in ChEMBL document CHEMBL3124806, “Imidazopyridine-fused [1,3]-diazepinones: synthesis and antiproliferative activity” (Eur J Med Chem, 2014).

Experiments:
Assay type in all cases: functional
PC-3 = experiment: Cytotoxicity against human PC3 cells assessed as cell growth at 10 uM after 48 hrs by SRB assay relative to untreated control; settings: PC-3, 48 h, read-out: Activity
Summary of the method: (§1)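 NCI-60 one-dose screen: each agent added at 10 µM, cultures incubated 48 h. Endpoint by sulforhodamine B protein-binding dye read spectrophotometrically; growth expressed as percent of untreated control cells.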

[1] = Cytotoxicity against human OVCAR5 cells assessed as cell growth at 10 uM after 48 hrs by SRB assay relative to untreated control; settings: OVCAR-5, 48 h, read-out: Activity; summary of the method: as §1
UACC-62 = experiment: Cytotoxicity against human UACC62 cells assessed as cell growth at 10 uM after 48 hrs by SRB assay relative to untreated control; settings: UACC-62, 48 h, read-out: Activity
Summary of the method: (§2)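 NCI-60 single-dose screen. Compounds were added to the cultures at 10 μM and incubated for 48 h. The end point was sulforhodamine B protein staining read spectrophotometrically. Growth is reported as percent of untreated control cells.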

NCI-H226 = experiment: Cytotoxicity against human NCI-H226 cells assessed as cell growth at 10 uM after 48 hrs by SRB assay relative to untreated control; settings: NCI-H226, 48 h, read-out: Activity; summary of the method: as §1
[2] = Cytotoxicity against human UO31 cells assessed as cell growth at 10 uM after 48 hrs by SRB assay relative to untreated control; settings: UO-31, 48 h, read-out: Activity; summary of the method: as §2
[3] = Cytotoxicity against human UACC257 cells assessed as cell growth at 10 uM after 48 hrs by SRB assay relative to untreated control; settings: UACC-257, 48 h, read-out: Activity; summary of the method: as §2
ACHN = experiment: Cytotoxicity against human ACHN cells assessed as cell growth at 10 uM after 48 hrs by SRB assay relative to untreated control; settings: read-out: Activity
Summary of the method: (§3)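 NCI-60 panel screen at a single concentration of 10 μM with 48 h incubation. Cell density measured by sulforhodamine B protein-binding dye and read spectrophotometrically. Growth expressed as percent of untreated control cells.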

SR = experiment: Cytotoxicity against human SR cells assessed as cell growth at 10 uM after 48 hrs by SRB assay relative to untreated control; settings: read-out: Activity; summary of the method: as §2
U-251 = experiment: Cytotoxicity against human U251 cells assessed as cell growth at 10 uM after 48 hrs by SRB assay relative to untreated control; settings: U-251, 48 h, read-out: Activity; summary of the method: as §2
SW-620 = experiment: Cytotoxicity against human SW620 cells assessed as cell growth at 10 uM after 48 hrs by SRB assay relative to untreated control; settings: SW-620, 48 h, read-out: Activity; summary of the method: as §2
MDA-MB-468 = experiment: Cytotoxicity against human MDA-MB-468 cells assessed as cell growth at 10 uM after 48 hrs by SRB assay relative to untreated control; settings: MDA-MB-468, 48 h, read-out: Activity; summary of the method: as §1
RXF 393 = experiment: Cytotoxicity against human RXF393 cells assessed as cell growth at 10 uM after 48 hrs by SRB assay relative to untreated control; settings: RXF 393, 48 h, read-out: Activity; summary of the method: as §1
HCT-15 = experiment: Cytotoxicity against human HCT15 cells assessed as cell growth at 10 uM after 48 hrs by SRB assay relative to untreated control; settings: HCT-15, 48 h, read-out: Activity; summary of the method: as §3
786-0 = experiment: Cytotoxicity against human […] cells assessed as cell growth at 10 uM after 48 hrs by SRB assay relative to untreated control; settings: 786-0, 48 h, read-out: Activity; summary of the method: as §3
MCF7 = experiment: Cytotoxicity against human MCF7 cells assessed as cell growth at 10 uM after 48 hrs by SRB assay relative to untreated control; settings: MCF7, 48 h, read-out: Activity; summary of the method: as §3
BT-549 = experiment: Cytotoxicity against human BT549 cells assessed as cell growth at 10 uM after 48 hrs by SRB assay relative to untreated control; settings: BT-549, 48 h, read-out: Activity; summary of the method: as §3
MDA-MB-231 = experiment: Cytotoxicity against human MDA-MB-231 cells assessed as cell growth at 10 uM after 48 hrs by SRB assay relative to untreated control; settings: MDA-MB-231, 48 h, read-out: Activity; summary of the method: as §1
K562 = experiment: Cytotoxicity against human K562 cells assessed as cell growth at 10 uM after 48 hrs by SRB assay relative to untreated control; settings: K562, 48 h, read-out: Activity; summary of the method: as §3
HT-29 = experiment: Cytotoxicity against human HT-29 cells assessed as cell growth at 10 uM after 48 hrs by SRB assay relative to untreated control; settings: HT-29, 48 h, read-out: Activity; summary of the method: as §3
COLO 205 = experiment: Cytotoxicity against human COLO205 cells assessed as cell growth at 10 uM after 48 hrs by SRB assay relative to untreated control; settings: COLO 205, 48 h, read-out: Activity; summary of the method: as §3
SNB-19 = experiment: Cytotoxicity against human SNB19 cells assessed as cell growth at 10 uM after 48 hrs by SRB assay relative to untreated control; settings: SNB-19, 48 h, read-out: Activity; summary of the method: as §2
NCI-H522 = experiment: Cytotoxicity against human NCI-H522 cells assessed as cell growth at 10 uM after 48 hrs by SRB assay relative to untreated control; settings: NCI-H522, 48 h, read-out: Activity; summary of the method: as §1
LOX IMVI = experiment: Cytotoxicity against human LOXIMVI cells assessed as cell growth at 10 uM after 48 hrs by SRB assay relative to untreated control; settings: read-out: Activity; summary of the method: as §3
OVCAR-3 = experiment: Cytotoxicity against human OVCAR3 cells assessed as cell growth at 10 uM after 48 hrs by SRB assay relative to untreated control; settings: OVCAR-3, 48 h, read-out: Activity; summary of the method: as §1
NCI-H460 = experiment: Cytotoxicity against human NCI-H460 cells assessed as cell growth at 10 uM after 48 hrs by SRB assay relative to untreated control; settings: NCI-H460, 48 h, read-out: Activity; summary of the method: as §1
CAKI-1 = experiment: Cytotoxicity against human Caki1 cells assessed as cell growth at 10 uM after 48 hrs by SRB assay relative to untreated control; settings: CAKI-1, 48 h, read-out: Activity; summary of the method: as §3
MOLT-4 = experiment: Cytotoxicity against human MOLT4 cells assessed as cell growth at 10 uM after 48 hrs by SRB assay relative to untreated control; settings: MOLT-4, 48 h, read-out: Activity; summary of the method: as §1
KM12 = experiment: Cytotoxicity against human KM12 cells assessed as cell growth at 10 uM after 48 hrs by SRB assay relative to untreated control; settings: KM12, 48 h, read-out: Activity; summary of the method: as §3
NCI-H322M = experiment: Cytotoxicity against human NCI-H322M cells assessed as cell growth at 10 uM after 48 hrs by SRB assay relative to untreated control; settings: read-out: Activity; summary of the method: as §1
SNB-75 = experiment: Cytotoxicity against human SNB75 cells assessed as cell growth at 10 uM after 48 hrs by SRB assay relative to untreated control; settings: SNB-75, 48 h, read-out: Activity; summary of the method: as §2
OVCAR-8 = experiment: Cytotoxicity against human OVCAR8 cells assessed as cell growth at 10 uM after 48 hrs by SRB assay relative to untreated control; settings: OVCAR-8, 48 h, read-out: Activity; summary of the method: as §1

Structure (SMILES): C[C@H]1NC(c2ccc(Br)cc2)=Nc2nc3ccccn3c2C1=O
- growth at 10 µM (PC-3): 83.8%
- growth at 10 µM [1]: 98.2%
- growth at 10 µM (UACC-62): 84%
- growth at 10 µM (NCI-H226): 85.7%
- growth at 10 µM [2]: 51.5%
- growth at 10 µM [3]: 101%
- growth at 10 µM (ACHN): 94%
- growth at 10 µM (SR): 77.7%
- growth at 10 µM (U-251): 101%
- growth at 10 µM (SW-620): 97%
- growth at 10 µM (MDA-MB-468): 102%
- growth at 10 µM (RXF 393): 94.8%
- growth at 10 µM (HCT-15): 97.1%
- growth at 10 µM (786-0): 89.1%
- growth at 10 µM (MCF7): 65.1%
- growth at 10 µM (BT-549): 75.5%
- growth at 10 µM (MDA-MB-231): 74%
- growth at 10 µM (K562): 84.8%
- growth at 10 µM (HT-29): 104%
- growth at 10 µM (COLO 205): 106%
- growth at 10 µM (SNB-19): 92.5%
- growth at 10 µM (NCI-H522): 79.2%
- growth at 10 µM (LOX IMVI): 92.3%
- growth at 10 µM (OVCAR-3): 95.9%
- growth at 10 µM (NCI-H460): 101%
- growth at 10 µM (CAKI-1): 93.2%
- growth at 10 µM (MOLT-4): 79.7%
- growth at 10 µM (KM12): 102%
- growth at 10 µM (NCI-H322M): 86.1%
- growth at 10 µM (SNB-75): 89.3%
- growth at 10 µM (OVCAR-8): 94.5%

Structure (SMILES): Cc1ccccc1C1=Nc2nc3ccccn3c2C(=O)[C@H](Cc2ccccc2)N1
- growth at 10 µM (PC-3): 89.4%
- growth at 10 µM [1]: 101%
- growth at 10 µM (UACC-62): 103%
- growth at 10 µM (NCI-H226): 99%
- growth at 10 µM [2]: 80.6%
- growth at 10 µM [3]: 87.3%
- growth at 10 µM (ACHN): 94.5%
- growth at 10 µM (SR): 122%
- growth at 10 µM (U-251): 100%
- growth at 10 µM (SW-620): 103%
- growth at 10 µM (MDA-MB-468): 104%
- growth at 10 µM (RXF 393): 105%
- growth at 10 µM (HCT-15): 100%
- growth at 10 µM (786-0): 101%
- growth at 10 µM (MCF7): 84.9%
- growth at 10 µM (BT-549): 96.9%
- growth at 10 µM (MDA-MB-231): 104%
- growth at 10 µM (K562): 113%
- growth at 10 µM (HT-29): 115%
- growth at 10 µM (COLO 205): 107%
- growth at 10 µM (SNB-19): 109%
- growth at 10 µM (NCI-H522): 121%
- growth at 10 µM (LOX IMVI): 91.7%
- growth at 10 µM (OVCAR-3): 108%
- growth at 10 µM (NCI-H460): 103%
- growth at 10 µM (CAKI-1): 88.8%
- growth at 10 µM (MOLT-4): 111%
- growth at 10 µM (KM12): 108%
- growth at 10 µM (NCI-H322M): 106%
- growth at 10 µM (SNB-75): 70.8%
- growth at 10 µM (OVCAR-8): 92.8%

Structure (SMILES): Cc1ccc(C2=Nc3nc4ccccn4c3C(=O)[C@H](Cc3ccccc3)N2)cc1
- growth at 10 µM (PC-3): 80.7%
- growth at 10 µM [1]: 99.2%
- growth at 10 µM (UACC-62): 93.2%
- growth at 10 µM (NCI-H226): 88.2%
- growth at 10 µM [2]: 77%
- growth at 10 µM [3]: 91.1%
- growth at 10 µM (ACHN): 92.1%
- growth at 10 µM (SR): 89.7%
- growth at 10 µM (U-251): 99.3%
- growth at 10 µM (SW-620): 102%
- growth at 10 µM (MDA-MB-468): 84.5%
- growth at 10 µM (RXF 393): 95.7%
- growth at 10 µM (HCT-15): 78%
- growth at 10 µM (786-0): 106%
- growth at 10 µM (MCF7): 76.2%
- growth at 10 µM (BT-549): 88.3%
- growth at 10 µM (MDA-MB-231): 93.7%
- growth at 10 µM (K562): 87.9%
- growth at 10 µM (HT-29): 114%
- growth at 10 µM (COLO 205): 113%
- growth at 10 µM (SNB-19): 96.4%
- growth at 10 µM (NCI-H522): 98.1%
- growth at 10 µM (LOX IMVI): 85.8%
- growth at 10 µM (OVCAR-3): 99.3%
- growth at 10 µM (NCI-H460): 103%
- growth at 10 µM (CAKI-1): 76.8%
- growth at 10 µM (MOLT-4): 92.8%
- growth at 10 µM (KM12): 92.9%
- growth at 10 µM (NCI-H322M): 104%
- growth at 10 µM (SNB-75): 80.2%
- growth at 10 µM (OVCAR-8): 92.9%
